Assay results reported in ChEMBL document CHEMBL2157887, “Adamantyl carboxamides and acetamides as potent human 11β-hydroxysteroid dehydrogenase type 1 inhibitors” (Bioorg Med Chem, 2012).
Calls of active or inactive are those of the source. No cut-off for these calls is given here.

How the values were obtained:
[1] = target: T1, 17-beta-hydroxysteroid dehydrogenase type 1 (Homo sapiens) (UniProt P14061); assay: Inhibition of human 17beta-HSD1 in human T47D cells assessed as conversion of [3H]E1 to [3H]E2 at 10 uM after 30 mins; assay type: cell-based
T1 sequence (whole entry): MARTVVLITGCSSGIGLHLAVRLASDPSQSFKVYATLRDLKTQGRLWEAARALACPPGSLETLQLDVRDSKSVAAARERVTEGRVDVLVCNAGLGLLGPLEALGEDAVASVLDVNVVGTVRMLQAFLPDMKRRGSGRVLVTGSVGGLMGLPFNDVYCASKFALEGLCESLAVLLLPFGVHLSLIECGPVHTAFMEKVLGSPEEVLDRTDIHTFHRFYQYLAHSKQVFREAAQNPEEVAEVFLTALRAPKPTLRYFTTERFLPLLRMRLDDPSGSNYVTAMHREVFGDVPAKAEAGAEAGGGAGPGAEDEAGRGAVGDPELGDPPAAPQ

[2] = target: T2, 11-beta-hydroxysteroid dehydrogenase type 2 (Homo sapiens) (UniProt P80365); assay: Inhibition of human 11beta-HSD2 expressed in CHO cells assessed as conversion of [3H]cortisol to [3H]cortisone at 10 uM after 2 hrs
T2 sequence (whole entry): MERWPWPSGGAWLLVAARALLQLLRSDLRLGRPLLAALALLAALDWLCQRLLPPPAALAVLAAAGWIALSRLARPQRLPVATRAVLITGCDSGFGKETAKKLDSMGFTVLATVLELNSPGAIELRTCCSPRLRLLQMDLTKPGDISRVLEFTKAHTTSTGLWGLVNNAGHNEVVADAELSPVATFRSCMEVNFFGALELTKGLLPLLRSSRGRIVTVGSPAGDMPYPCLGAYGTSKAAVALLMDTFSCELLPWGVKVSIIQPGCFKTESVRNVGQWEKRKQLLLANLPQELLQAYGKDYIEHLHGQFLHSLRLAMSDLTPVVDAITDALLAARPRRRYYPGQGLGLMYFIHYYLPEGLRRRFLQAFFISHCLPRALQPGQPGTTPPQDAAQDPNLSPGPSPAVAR

[3] = target: 11-beta-hydroxysteroid dehydrogenase 1 (Homo sapiens) (UniProt P28845); assay: Inhibition of human 11beta-HSD1 expressed in HEK293 cells assessed as conversion of [3H]cortisone to [3H]cortisol at 1 uM after 2 hrs by scintillation counting; assay type: cell-based
How it was run: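 HSD11B1-stably transfected HEK-293 cells grown to 80% confluence, then given serum-free medium with 22 nM ³H-cortisone and compound in 1% DMSO, 37 °C, 2 h. Medium sampled into anti-cortisol antibody/SPA bead mix, shaken to equilibrium, scintillation counted. Percent inhibition against high controls (no compound) and low controls (no cells).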

[4] = Half life in human liver microsomes by HPLC analysis in presence of NADPH; assay type: ADME, Microsome
How it was run: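 Parent compound incubated with human liver microsomes plus NADPH cofactor at 37 °C for 40 min; remaining parent quantified by HPLC to derive T1/2.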

Chain of 11-beta-hydroxysteroid dehydrogenase 1 (Homo sapiens) (P28845 whole entry, looked up): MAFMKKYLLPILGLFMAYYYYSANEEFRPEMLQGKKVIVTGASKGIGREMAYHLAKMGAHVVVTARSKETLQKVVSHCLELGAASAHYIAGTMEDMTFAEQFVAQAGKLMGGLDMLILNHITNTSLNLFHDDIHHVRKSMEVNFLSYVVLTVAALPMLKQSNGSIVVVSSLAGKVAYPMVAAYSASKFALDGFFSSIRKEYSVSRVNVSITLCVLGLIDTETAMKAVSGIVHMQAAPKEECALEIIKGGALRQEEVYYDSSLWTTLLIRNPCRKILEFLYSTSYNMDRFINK

| inhibition [1] | inhibition [2] | inhibition [3] | half-life [4] | SMILES |
| --- | --- | --- | --- | --- |
| inactive | inactive |  |  | O=C(NCc1cccnc1)C12CC3CC(CC(C3)C1)C2 |
| inactive | inactive |  |  | CN(Cc1cccs1)C(=O)C1(c2ccc(Cl)cc2)CC1 |
| inactive | inactive |  |  | O=C(NCc1cccs1)C12CC3CC(CC(C3)C1)C2 |
| inactive | inactive |  |  | Cc1ccc(C2(C(=O)N(C)Cc3cccs3)CC2)cc1 |
| inactive | inactive |  |  | CN(Cc1cccs1)C(=O)C1(C)CCCCC1 |
| inactive | inactive |  |  | Cn1cccc1CNC(=O)CC12CC3CC(CC(C3)C1)C2 |
| inactive | inactive | 26% |  | CN(Cc1ccccn1)C(=O)CC12CC3CC(CC(C3)C1)C2 |
| inactive | inactive |  |  | Cc1ccsc1CN(C)C(=O)C12CC3CC(CC(C3)C1)C2 |
| inactive | inactive |  |  | CN(Cc1cccc(N)c1)C(=O)C12CC3CC(CC(C3)C1)C2 |
| inactive | inactive |  |  | Cc1csc(CN(C)C(=O)C23CC4CC(CC(C4)C2)C3)n1 |
| inactive | inactive |  |  | Cc1cccc(CN(C)C(=O)C23CC4CC(CC(C4)C2)C3)n1 |
| inactive | inactive |  |  | CN(Cc1ccc(Cl)s1)C(=O)C12CC3CC(CC(C3)C1)C2 |
| inactive | inactive |  |  | CN(Cc1cccn1C)C(=O)CC12CC3CC(CC(C3)C1)C2 |
| inactive | inactive |  |  | CN(Cc1ccsc1)C(=O)CC12CC3CC(CC(C3)C1)C2 |
| inactive | inactive |  |  | CN(Cc1cccs1)C(=O)C1(c2ccc(Cl)cc2)CCCC1 |
| inactive | inactive |  |  | CN(Cc1ccnn1C)C(=O)C12CC3CC(CC(C3)C1)C2 |
| inactive | inactive |  |  | CN(Cc1ccsc1)C(=O)C12CC3CC(CC(C3)C1)C2 |
| inactive | inactive |  |  | O=C(NCCc1cccs1)C12CC3CC(CC(C3)C1)C2 |
| inactive | inactive |  |  | Cc1csc(CNC(=O)C23CC4CC(CC(C4)C2)C3)c1 |
| inactive | inactive |  |  | Cn1cccc1CNC(=O)C12CC3CC(CC(C3)C1)C2 |
| inactive | inactive |  |  | CN(Cc1cccs1)C(=O)CC12CC3CC(CC(C3)C1)C2 |

| inhibition [1] | inhibition [2] | inhibition [3] | half-life [4] | SMILES |
| --- | --- | --- | --- | --- |
| inactive | inactive |  |  | O=C(NCc1ccccn1)C12CC3CC(CC(C3)C1)C2 |
| inactive | inactive |  |  | CN(Cc1cccs1)C(=O)C1(c2ccc(Cl)cc2)CCC1 |
| inactive | inactive |  |  | Cc1csc(CN(C)C(=O)C23CC4CC(CC(C4)C2)C3)c1 |
| inactive | inactive |  |  | O=C(NCCc1ccccn1)C12CC3CC(CC(C3)C1)C2 |
| inactive | inactive |  |  | CN(Cc1cccnc1)C(=O)CC12CC3CC(CC(C3)C1)C2 |
| inactive | inactive |  |  | CN(Cc1nccn1C)C(=O)C12CC3CC(CC(C3)C1)C2 |
| inactive | inactive |  |  | Cc1ccc(CN(C)C(=O)C23CC4CC(CC(C4)C2)C3)s1 |
| inactive | inactive |  | 1 h | CN(Cc1cccs1)C(=O)C12CC3CC(CC(C3)C1)C2 |
| inactive | inactive |  |  | CN(CCc1cccs1)C(=O)C12CC3CC(CC(C3)C1)C2 |
| inactive | inactive |  |  | O=C(NCCc1cccnc1)C12CC3CC(CC(C3)C1)C2 |
| inactive | inactive |  |  | Cc1cccc(CN(C)C(=O)C23CC4CC(CC(C4)C2)C3)c1 |
| inactive | inactive |  |  | O=C(CC12CC3CC(CC(C3)C1)C2)NCc1cccs1 |
| inactive | inactive |  |  | CN(Cc1cccs1)C(=O)C12CC3CC(CC1C3)C2 |
| inactive | inactive |  |  | CN(Cc1sccc1N)C(=O)C12CC3CC(CC(C3)C1)C2 |
| inactive | inactive |  |  | CN(Cc1cccnc1)C(=O)C12CC3CC(CC(C3)C1)C2 |
| inactive | inactive |  |  | CN(CCc1ccccn1)C(=O)C12CC3CC(CC(C3)C1)C2 |
| inactive | inactive |  |  | CN(Cc1ccco1)C(=O)C12CC3CC(CC(C3)C1)C2 |
| inactive | inactive |  |  | O=C(NCc1ccco1)C12CC3CC(CC(C3)C1)C2 |
| inactive | inactive |  |  | CN(Cc1cccc(Cl)c1)C(=O)C12CC3CC(CC(C3)C1)C2 |
| inactive | inactive |  |  | CC(=O)Nc1cccc(CN(C)C(=O)C23CC4CC(CC(C4)C2)C3)c1 |
| inactive | inactive |  | 1 h | CN(Cc1cccn1C)C(=O)C12CC3CC(CC(C3)C1)C2 |
